Series [1] relates to Mycobacterium tuberculosis. The series is described as follows: Antimycobacterial activity against Mycobacterium tuberculosis H37Rv ATCC 27294 after 5 days by microplate alamar blue assay. The format is functional. To be noted: H37Rv ATCC 27294, 120 h. The essentials: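 MTB H37Rv (ATCC 27294) in 7H9GC broth, 2-fold serial dilutions from 50 to 0.78 µg/mL. Controls were medium only, inoculum only, and inoculum with 3-5% DMSO. Incubated at 37°C for 5 days. Then 1:1 10× Alamar Blue/10% Tween 80 was added and plates read after a further 24 h at 37°C. Blue scored as no growth, pink as growth.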
On the technique in general: Alamar Blue is a resazurin reagent that responds to reducing activity.

The nature of series [2]: Selectivity index, ratio of IC50 for mouse RAW264.7 cells to MIC for Mycobacterium tuberculosis H37Rv ATCC 27294. The format is toxicity. To be noted: read-out: Selectivity Index.
In series [3] the test system is RAW264.7. The series is described as follows: Cytotoxicity against mouse RAW264.7 cells assessed as inhibition of cell viability after 72 hrs by Cell Titer 96 non-radioactive cell proliferation assay. The format is cell-based. As to conditions: RAW264.7, 72 h. The essentials:
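MTT-type Cell Titer 96 non-radioactive proliferation assay on mouse macrophage RAW264.7 cells. Viability was read after 72 h of exposure. IC50 values are given as approximate.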

Series [4] in a line: Cytotoxicity against mouse RAW264.7 cells assessed as inhibition of cell viability at 50 ug/ml after 72 hrs by Cell Titer 96 non-radioactive cell proliferation assay. The format is cell-based. The essentials: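 Mouse macrophage RAW264.7 cells exposed to compound at 50 µg/mL for 72 h. Viability was then measured by the MTT-type Cell Titer 96 non-radioactive proliferation assay.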

Each structure is given as a SMILES string. In brackets after ≈: the same amount, converted by molar mass. A value given as a limit tells only on which side of the number the result lay.

One may read the MIC99 as the lowest concentration that inhibits either 99% of growth or 99% of the strains tested, depending on the study. High values mean lower susceptibility, low ones higher susceptibility. Usually IC50 stands for the concentration needed to halve the response being measured. In general, inhibition refers to the percentage by which the read-out fell short of the control.

In series [1], `CO[C@H]1/C=C/O[C@@]2(C)Oc3c(C)c(O)c4c(O)c(c(/C=N/N5CCN(C)CC5)c(O)c4c3C2=O)NC(=O)/C(C)=C\C=C\[C@H](C)[C@H](O)[C@@H](C)[C@@H](O)[C@@H](C)[C@H](OC(C)=O)[C@@H]1C` [RIFAMPIN] displayed an MIC99 of 0.2 µg/mL (≈ 0.243 µM).
Turning to `Nc1ccccc1C(=O)N1CCN(c2nc3ccccc3c3ccccc23)CC1`, the MIC99 in series [1] is over 50 µg/mL.
With `O=S(=O)(c1ccc(Br)cc1)N1CCN(c2nc3ccccc3c3ccccc23)CC1`, the selectivity ratio in series [2] came to 28.4. Also, the MIC99 in series [1] worked out at 3.13 µg/mL (≈ 6.49 µM). Besides, in series [3], the IC50 is 88.8 µg/mL (≈ 184 µM). In addition, the inhibition at 72 h, 50 ug/ml in series [4] came to 28.2%.
Molecule `O=C(Cc1cccc2ccccc12)N1CCN(c2nc3ccccc3c3ccccc23)CC1` registered an MIC99 in series [1] of over 50 µg/mL.
For `O=C(c1ccccn1)N1CCN(c2nc3ccccc3c3ccccc23)CC1`, the selectivity ratio in series [2] was 19. The MIC99 in series [1] was found to be 3.13 µg/mL (≈ 8.5 µM). In addition, the IC50 in series [3] was found to be 59.3 µg/mL (≈ 161 µM). In addition, the inhibition at 72 h, 50 ug/ml in series [4] was determined as 42.2%.
On to `O=C(c1cc([N+](=O)[O-])cc([N+](=O)[O-])c1)N1CCN(c2nc3ccccc3c3ccccc23)CC1`, for which the MIC99 in series [1] was 25 µg/mL (≈ 54.7 µM).
With `O=C(O)c1cccc(C(=O)N2CCN(c3nc4ccccc4c4ccccc34)CC2)n1`, the selectivity ratio in series [2] amounted to 30.2. The MIC99 in series [1] was found to be 3.13 µg/mL (≈ 7.59 µM). Moreover, in series [3], the IC50 amounted to 94.3 µg/mL (≈ 229 µM). Also, in series [4], the inhibition at 72 h, 50 ug/ml stood at 26.5%.
`Nc1ccc(C(=O)N2CCN(c3nc4ccccc4c4ccccc34)CC2)cc1`: the MIC99 in series [1] is 50 µg/mL (≈ 131 µM).
As for `O=[N+]([O-])c1ccc(S(=O)(=O)N2CCN(c3nc4ccccc4c4ccccc34)CC2)cc1`, in series [1], the MIC99 stood at 50 µg/mL (≈ 111 µM).
In the case of `O=C(CCc1c[nH]c2ccccc12)N1CCN(c2nc3ccccc3c3ccccc23)CC1`, in series [2], the selectivity ratio stood at 11.5. The molecule further yielded an MIC99 in series [1] of 6.25 µg/mL (≈ 14.4 µM). In series [3], the IC50 was 72.2 µg/mL (≈ 166 µM). In series [4], the inhibition at 72 h, 50 ug/ml was 34.6%.
In turn, `CS(=O)(=O)N1CCN(c2nc3ccccc3c3ccccc23)CC1` gave an MIC99 in series [1] of 25 µg/mL (≈ 73.2 µM).
`CC(=O)c1ccc(S(=O)(=O)N2CCN(c3nc4ccccc4c4ccccc34)CC2)cc1` came in with an MIC99 in series [1] of 25 µg/mL (≈ 56.1 µM).
`O=S(=O)(c1ccc(C(F)(F)F)cc1)N1CCN(c2nc3ccccc3c3ccccc23)CC1` gave an MIC99 in series [1] of 25 µg/mL (≈ 53 µM).
In the case of `O=C(c1ccccc1)N1CCN(c2nc3ccccc3c3ccccc23)CC1`, the selectivity ratio in series [2] worked out at 36.1. Besides, in series [1], the MIC99 was found to be 3.13 µg/mL (≈ 8.52 µM). Further, the IC50 in series [3] was 113 µg/mL (≈ 307 µM). Also, the inhibition at 72 h, 50 ug/ml in series [4] was found to be 22.2%.
For `O=C(c1ccc([N+](=O)[O-])cc1)N1CCN(c2nc3ccccc3c3ccccc23)CC1`, the MIC99 in series [1] was 50 µg/mL (≈ 121 µM).
For `Cc1cc(S(=O)(=O)N2CCN(c3nc4ccccc4c4ccccc34)CC2)c(C)cc1Cl`, the selectivity ratio in series [2] was determined as 11.5. Further, the MIC99 in series [1] was found to be 6.25 µg/mL (≈ 13.4 µM). The IC50 in series [3] is 72.2 µg/mL (≈ 155 µM). Further, the inhibition at 72 h, 50 ug/ml in series [4] is 34.6%.
The like results for `O=C(c1ccc(Cl)cc1)N1CCN(c2nc3ccccc3c3ccccc23)CC1` were, in that order, 7.54, 12.5 µg/mL (≈ 31.1 µM), 94.3 µg/mL (≈ 235 µM) and 26.5%.
On to `O=C(c1cccc([N+](=O)[O-])c1)N1CCN(c2nc3ccccc3c3ccccc23)CC1`, for which, in series [2], the selectivity ratio turned out to be 23.1. Besides, the MIC99 in series [1] came to 3.13 µg/mL (≈ 7.59 µM). Moreover, the IC50 in series [3] worked out at 72.2 µg/mL (≈ 175 µM). Moreover, the inhibition at 72 h, 50 ug/ml in series [4] is 34.6%.
The like results for `O=S(=O)(c1ccccc1)N1CCN(c2nc3ccccc3c3ccccc23)CC1` were, in that order, 13, 6.25 µg/mL (≈ 15.5 µM), 81.4 µg/mL (≈ 202 µM) and 30.7%.
The like results for `COc1ccc(S(=O)(=O)N2CCN(c3nc4ccccc4c4ccccc34)CC2)cc1` were, in that order, 15.1, 6.25 µg/mL (≈ 14.4 µM), 94.3 µg/mL (≈ 217 µM) and 26.5%.
For `NC(=O)c1cnccn1` [PYRAZINAMIDE], in series [1], the MIC99 came to 6.25 µg/mL (≈ 50.8 µM).
The same measure, in the same setting: the figure for `O=C(c1ccco1)N1CCN(c2nc3ccccc3c3ccccc23)CC1` is 25 µg/mL (≈ 69.9 µM).
As for `O=S(=O)(c1ccc(Br)s1)N1CCN(c2nc3ccccc3c3ccccc23)CC1`, the MIC99 in series [1] is 3.13 µg/mL (≈ 6.41 µM). In addition, in series [3], the IC50 stood at 59.3 µg/mL (≈ 121 µM). In addition, the inhibition at 72 h, 50 ug/ml in series [4] turned out to be 42.2%.
Consider `NNC(=O)c1ccncc1` [ISONIAZID], for which the MIC99 in series [1] was found to be 0.1 µg/mL (≈ 0.729 µM).
With `O=S(=O)(c1ccc(F)cc1)N1CCN(c2nc3ccccc3c3ccccc23)CC1`, the selectivity ratio in series [2] was found to be 12.2. Also, the MIC99 in series [1] amounted to 6.25 µg/mL (≈ 14.8 µM). In addition, the IC50 in series [3] was determined as 76.3 µg/mL (≈ 181 µM). Further, the inhibition at 72 h, 50 ug/ml in series [4] stood at 32.8%.
As to `Cc1cc(C)c(S(=O)(=O)N2CCN(c3nc4ccccc4c4ccccc34)CC2)c(C)c1`, the selectivity ratio in series [2] stood at 7.54. Besides, the MIC99 in series [1] was 12.5 µg/mL (≈ 28.1 µM). The IC50 in series [3] was determined as 94.3 µg/mL (≈ 212 µM). Moreover, the inhibition at 72 h, 50 ug/ml in series [4] amounted to 26.5%.
The molecule `Cc1ccc(S(=O)(=O)N2CCN(c3nc4ccccc4c4ccccc34)CC2)cc1` had an MIC99 in series [1] of over 50 µg/mL.
In the case of `O=C(CCCc1c[nH]c2ccccc12)N1CCN(c2nc3ccccc3c3ccccc23)CC1`, the selectivity ratio in series [2] amounted to 47. The molecule also gave an MIC99 in series [1] of 1.56 µg/mL (≈ 3.48 µM). The IC50 in series [3] worked out at 73.3 µg/mL (≈ 163 µM). In addition, in series [4], the inhibition at 72 h, 50 ug/ml stood at 34.1%.
The like results for `O=C(c1cccnc1)N1CCN(c2nc3ccccc3c3ccccc23)CC1` were, in that order, 20.9, 6.25 µg/mL (≈ 17 µM), 130 µg/mL (≈ 354 µM) and 19.2%.
As for `CC(C)(C)c1ccc(S(=O)(=O)N2CCN(c3nc4ccccc4c4ccccc34)CC2)cc1`, the selectivity ratio in series [2] was found to be 55.4. For the same molecule, the MIC99 in series [1] is 1.56 µg/mL (≈ 3.39 µM). Further, the half-maximal inhibitory concentration (IC50) in series [3] amounted to 86.4 µg/mL (≈ 188 µM). The inhibition at 72 h, 50 ug/ml in series [4] is 28.9%.
In series [1], `O=C(c1cccs1)N1CCN(c2nc3ccccc3c3ccccc23)CC1` returned an MIC99 of 50 µg/mL (≈ 134 µM).
On the same count and under the same terms, the figure for `O=C(Cc1c[nH]c2ccccc12)N1CCN(c2nc3ccccc3c3ccccc23)CC1` is 25 µg/mL (≈ 59.5 µM).
Take `O=S(=O)(c1ccc(Cl)cc1)N1CCN(c2nc3ccccc3c3ccccc23)CC1`: the selectivity ratio in series [2] came out at 38.3. The molecule further returned an MIC99 in series [1] of 3.13 µg/mL (≈ 7.15 µM). Moreover, in series [3], the IC50 worked out at 120 µg/mL (≈ 273 µM). Also, in series [4], the inhibition at 72 h, 50 ug/ml amounted to 20.9%.
Molecule `N#CCC(=O)N1CCN(c2nc3ccccc3c3ccccc23)CC1` displayed an MIC99 in series [1] of 25 µg/mL (≈ 75.7 µM).
Turning to `O=C(c1ccncc1)N1CCN(c2nc3ccccc3c3ccccc23)CC1`, the selectivity ratio in series [2] stood at 57.4. The molecule also had an MIC99 in series [1] of 1.56 µg/mL (≈ 4.23 µM). Besides, in series [3], the IC50 was 89.6 µg/mL (≈ 243 µM). Moreover, in series [4], the inhibition at 72 h, 50 ug/ml was 27.9%.
As to `O=C(/C=C/c1ccccc1)N1CCN(c2nc3ccccc3c3ccccc23)CC1`, the selectivity ratio in series [2] worked out at 9.04. In addition, the MIC99 in series [1] stood at 12.5 µg/mL (≈ 31.8 µM). The IC50 in series [3] is 113 µg/mL (≈ 287 µM). For the same molecule, in series [4], the inhibition at 72 h, 50 ug/ml stood at 22.1%.

For the origin of these results see ChEMBL document CHEMBL4000144, “Novel amide and sulphonamide derivatives of 6-(piperazin-1-yl)phenanthridine as potent Mycobacterium tuberculosis H37Rv inhibitors” (Eur J Med Chem, 2015).
